These results are taken from ChEMBL document CHEMBL1139139, “Discovery of novel 2,3-diarylfuro[2,3-b]pyridin-4-amines as potent and selective inhibitors of Lck: synthesis, SAR, and pharmacokinetic properties” (Bioorg Med Chem Lett, 2007).

In data set [1] the target is Vascular endothelial growth factor receptor 2 (Homo sapiens, UniProt P35968). Put plainly: Inhibition of KDR.
The target in a further data set is Activated CDC42 kinase 1 (Homo sapiens, UniProt Q07912). Put plainly: Inhibition of Ack1.
Activated CDC42 kinase 1, sequence (Q07912 whole entry): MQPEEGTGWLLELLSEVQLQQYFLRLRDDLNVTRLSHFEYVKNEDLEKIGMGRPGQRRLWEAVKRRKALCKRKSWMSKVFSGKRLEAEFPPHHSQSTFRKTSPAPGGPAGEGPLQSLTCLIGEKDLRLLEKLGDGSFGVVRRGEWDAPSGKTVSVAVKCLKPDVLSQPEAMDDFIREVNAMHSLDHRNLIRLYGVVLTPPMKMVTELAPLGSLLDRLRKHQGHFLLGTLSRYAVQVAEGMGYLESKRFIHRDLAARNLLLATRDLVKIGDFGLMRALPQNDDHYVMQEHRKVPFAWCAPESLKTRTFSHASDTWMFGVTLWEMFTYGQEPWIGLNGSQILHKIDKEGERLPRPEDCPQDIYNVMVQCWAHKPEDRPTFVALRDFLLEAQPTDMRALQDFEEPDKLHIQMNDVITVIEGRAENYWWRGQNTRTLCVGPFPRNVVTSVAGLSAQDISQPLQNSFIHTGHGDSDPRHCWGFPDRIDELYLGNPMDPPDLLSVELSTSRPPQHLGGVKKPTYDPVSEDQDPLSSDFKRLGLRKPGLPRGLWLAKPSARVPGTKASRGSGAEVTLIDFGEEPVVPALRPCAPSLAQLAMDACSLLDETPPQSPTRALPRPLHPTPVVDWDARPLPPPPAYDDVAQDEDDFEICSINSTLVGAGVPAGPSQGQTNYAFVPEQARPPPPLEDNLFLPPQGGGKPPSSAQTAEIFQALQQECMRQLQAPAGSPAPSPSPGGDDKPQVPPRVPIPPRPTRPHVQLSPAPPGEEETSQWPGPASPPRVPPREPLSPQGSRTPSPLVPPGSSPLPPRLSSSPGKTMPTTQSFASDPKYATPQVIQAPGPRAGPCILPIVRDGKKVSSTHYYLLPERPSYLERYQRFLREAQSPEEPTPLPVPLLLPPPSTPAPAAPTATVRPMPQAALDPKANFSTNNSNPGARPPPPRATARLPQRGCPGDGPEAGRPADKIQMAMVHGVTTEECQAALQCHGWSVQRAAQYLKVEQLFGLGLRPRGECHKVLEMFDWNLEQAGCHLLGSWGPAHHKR
Data set [2] addresses T1, Tyrosine-protein kinase JAK3 (Homo sapiens, UniProt P52333).
T1 sequence (P52333 whole entry): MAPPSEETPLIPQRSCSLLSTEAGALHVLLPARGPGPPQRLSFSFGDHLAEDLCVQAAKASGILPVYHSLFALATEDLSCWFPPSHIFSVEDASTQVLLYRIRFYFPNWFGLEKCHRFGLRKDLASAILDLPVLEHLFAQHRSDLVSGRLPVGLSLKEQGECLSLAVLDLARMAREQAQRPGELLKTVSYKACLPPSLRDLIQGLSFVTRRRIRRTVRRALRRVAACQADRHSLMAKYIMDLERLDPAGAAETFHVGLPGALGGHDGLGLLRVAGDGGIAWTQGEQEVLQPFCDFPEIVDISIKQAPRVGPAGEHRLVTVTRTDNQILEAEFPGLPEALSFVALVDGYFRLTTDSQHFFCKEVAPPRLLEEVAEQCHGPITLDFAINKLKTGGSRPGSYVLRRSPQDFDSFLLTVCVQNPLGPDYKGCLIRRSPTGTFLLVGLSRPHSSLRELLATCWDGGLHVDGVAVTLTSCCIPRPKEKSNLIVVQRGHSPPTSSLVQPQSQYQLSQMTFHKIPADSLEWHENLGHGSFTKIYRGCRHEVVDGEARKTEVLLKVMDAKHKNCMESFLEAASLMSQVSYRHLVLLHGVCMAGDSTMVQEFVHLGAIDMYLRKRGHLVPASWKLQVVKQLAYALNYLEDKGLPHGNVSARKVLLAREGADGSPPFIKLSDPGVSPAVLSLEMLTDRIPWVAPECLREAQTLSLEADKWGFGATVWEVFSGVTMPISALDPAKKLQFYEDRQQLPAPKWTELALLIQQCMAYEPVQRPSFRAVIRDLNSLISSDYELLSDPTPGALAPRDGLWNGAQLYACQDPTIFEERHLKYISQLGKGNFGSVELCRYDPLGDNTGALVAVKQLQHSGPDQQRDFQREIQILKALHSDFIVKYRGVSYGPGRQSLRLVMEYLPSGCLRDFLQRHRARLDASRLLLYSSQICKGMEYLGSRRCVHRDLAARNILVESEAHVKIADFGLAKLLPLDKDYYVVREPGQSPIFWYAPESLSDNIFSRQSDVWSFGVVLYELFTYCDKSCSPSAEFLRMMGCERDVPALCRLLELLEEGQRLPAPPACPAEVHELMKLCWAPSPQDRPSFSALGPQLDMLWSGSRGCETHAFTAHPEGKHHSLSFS
Briefly: Inhibition of JAK3.

For data set [3], the system named is T-cell. Briefly: Inhibition of anti-CD3/CD28-induced IL2 secretion in human T cells. The class given is functional, cell-based. The gist of the method:
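Human T cells stimulated with anti-CD3/CD28, with IL-2 secretion as read-out. IC50 determined.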

The subject of data set [4] is T-cell. Put plainly: Inhibition of T cell activation in human mixed lymphocyte reaction. The data set is classed as functional, cell-based.
Data set [5] can be described thus: Clearance in Sprague-Dawley rat at 1 mg/kg, iv. The class given is ADME, organism-based. On the set-up: dose 1 mg/kg, route intravenous. The following applies: in vivo.
Data set [6] is described as follows: Volume of distribution at steady state Sprague-Dawley rat at 1 mg/kg, iv. The data set is classed as ADME, organism-based. On the set-up: dose 1 mg/kg, route intravenous. The following applies: in vivo, read-out: Vdss.
Data set [7] can be described thus: (§1) Half life in Sprague-Dawley rat at 1 mg/kg, iv. On the set-up: dose 1 mg/kg, route intravenous. Particulars: Sprague-Dawley, in vivo. The data set is classed as ADME, organism-based.
The target in data set [8] is Tyrosine-protein kinase Lck (Homo sapiens, UniProt P06239). Briefly: Inhibition of Lck by HTRF assay. A general note: Time-resolved FRET reads energy transfer from a long-lived donor to a nearby acceptor.
Tyrosine-protein kinase Lck, sequence (P06239 whole entry): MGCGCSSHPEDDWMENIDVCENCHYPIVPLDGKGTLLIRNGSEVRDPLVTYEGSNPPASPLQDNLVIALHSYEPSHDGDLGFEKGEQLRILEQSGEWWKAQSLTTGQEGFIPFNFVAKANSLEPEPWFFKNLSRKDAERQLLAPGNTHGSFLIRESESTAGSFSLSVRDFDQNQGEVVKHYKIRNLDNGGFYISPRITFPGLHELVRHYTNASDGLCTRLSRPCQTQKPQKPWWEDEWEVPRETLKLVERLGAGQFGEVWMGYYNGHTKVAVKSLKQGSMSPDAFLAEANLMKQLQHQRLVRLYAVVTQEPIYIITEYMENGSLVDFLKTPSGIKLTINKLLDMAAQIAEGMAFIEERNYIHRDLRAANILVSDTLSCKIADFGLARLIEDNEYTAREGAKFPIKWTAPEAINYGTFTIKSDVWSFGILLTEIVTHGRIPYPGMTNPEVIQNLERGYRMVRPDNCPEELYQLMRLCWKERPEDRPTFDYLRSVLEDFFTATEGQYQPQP
The next data set concerns Rattus norvegicus. The data set is described as §1. Particulars: in vivo. The data set is classed as ADME, organism-based. On the set-up: dose 1 mg/kg, route intravenous.

Vascular endothelial growth factor receptor 2, sequence (P35968 whole entry): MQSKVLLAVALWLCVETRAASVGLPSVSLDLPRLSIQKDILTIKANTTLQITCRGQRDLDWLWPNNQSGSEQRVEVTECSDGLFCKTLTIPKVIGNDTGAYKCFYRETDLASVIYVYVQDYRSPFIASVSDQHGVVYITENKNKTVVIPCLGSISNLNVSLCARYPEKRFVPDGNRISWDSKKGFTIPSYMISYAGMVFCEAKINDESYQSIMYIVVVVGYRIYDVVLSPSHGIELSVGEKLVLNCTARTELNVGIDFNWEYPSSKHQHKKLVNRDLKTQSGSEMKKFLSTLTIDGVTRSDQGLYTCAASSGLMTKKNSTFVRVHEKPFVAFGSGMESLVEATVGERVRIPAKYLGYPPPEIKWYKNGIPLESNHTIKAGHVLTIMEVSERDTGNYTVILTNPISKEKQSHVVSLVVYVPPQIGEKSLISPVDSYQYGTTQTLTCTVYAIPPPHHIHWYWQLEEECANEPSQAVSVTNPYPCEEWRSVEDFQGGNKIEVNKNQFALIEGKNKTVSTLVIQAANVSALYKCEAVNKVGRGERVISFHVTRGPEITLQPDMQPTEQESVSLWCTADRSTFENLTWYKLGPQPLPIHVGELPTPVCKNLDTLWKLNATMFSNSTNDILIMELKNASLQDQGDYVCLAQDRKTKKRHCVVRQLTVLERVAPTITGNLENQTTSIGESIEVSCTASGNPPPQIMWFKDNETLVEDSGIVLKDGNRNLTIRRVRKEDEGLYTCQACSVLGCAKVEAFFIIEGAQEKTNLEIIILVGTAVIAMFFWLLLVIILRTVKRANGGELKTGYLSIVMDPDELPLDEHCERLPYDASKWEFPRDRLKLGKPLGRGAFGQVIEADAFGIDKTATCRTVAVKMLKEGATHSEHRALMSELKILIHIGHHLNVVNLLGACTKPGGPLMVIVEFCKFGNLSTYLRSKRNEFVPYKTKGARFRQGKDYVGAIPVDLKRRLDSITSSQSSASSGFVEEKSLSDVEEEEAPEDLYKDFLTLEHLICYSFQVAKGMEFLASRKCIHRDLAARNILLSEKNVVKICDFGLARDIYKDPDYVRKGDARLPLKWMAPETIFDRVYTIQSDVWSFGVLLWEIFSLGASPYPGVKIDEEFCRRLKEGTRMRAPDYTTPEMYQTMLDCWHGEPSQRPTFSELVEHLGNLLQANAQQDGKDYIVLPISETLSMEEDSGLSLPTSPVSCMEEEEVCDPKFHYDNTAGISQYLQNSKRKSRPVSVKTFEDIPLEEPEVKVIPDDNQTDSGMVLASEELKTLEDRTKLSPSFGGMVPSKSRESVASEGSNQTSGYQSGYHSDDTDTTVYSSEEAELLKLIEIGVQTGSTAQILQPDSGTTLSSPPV

Regarding `c1ccc(-c2c(-c3ccc(OCCN4CCCCC4)cc3)oc3nccc(NCCCn4ccnc4)c23)cc1`, the results for the IC50 (in [1]; on Activated CDC42 kinase 1; in data set [2]) were 1700 nM, 930 nM and 1400 nM, respectively.
With `c1ccc(-c2c(-c3ccc(OCCN4CCOCC4)cc3)oc3nccc(NCCN4CCNCC4)c23)cc1`, the IC50 is 57 nM in [1]; 150 nM at Activated CDC42 kinase 1; 32 nM in data set [2]; 130 nM in the data set on T-cell [3]; 14 nM with T-cell [4]. For the same compound, the clearance in data set [5] is 128 mL/min/kg. Besides, in data set [6], the Vd came to 4.7 L/kg. Further, the half-life in data set [7] is 5.3 h.
In the case of `c1ccc(-c2c(-c3ccc(OCCn4ccnc4)cc3)oc3nccc(NCCN4CCNCC4)c23)cc1`, the concentration for half-maximal inhibition (IC50) is 160 nM in data set [1]; 84 nM at Activated CDC42 kinase 1; 25 nM in data set [2]; 470 nM in the data set on T-cell [3]; 57 nM in the data set on T-cell [4]. In [5], this compound gave a clearance of 192 mL/min/kg. Moreover, in data set [6], the Vd stood at 7.2 L/kg. This compound gave a half-life in data set [7] of 0.8 h.
`c1ccc(-c2oc3ncnc(NCCN4CCNCC4)c3c2-c2ccccc2)cc1`: the figures for the concentration for half-maximal inhibition (IC50) (in data set [1]; with T-cell [3]) were 2600 nM and 710 nM, respectively.
On to `c1ccc(-c2oc3nccc(NCCN4CCNCC4)c3c2-c2ccccc2)cc1`, for which the IC50 was found to be 360 nM in data set [1]; 420 nM at Activated CDC42 kinase 1; 140 nM in data set [2]; 1200 nM with T-cell [3]; 620 nM in the data set with T-cell [4]. Also, the clearance in data set [5] is 20 mL/min/kg. Further, in data set [6], the Vd was 2.3 L/kg. The half-life in data set [7] was 1.5 h.
Regarding `c1ccc(-c2oc3nccc(NC[C@@H]4CCCO4)c3c2-c2ccccc2)cc1`, the IC50 was determined as 2100 nM in [8]; 4200 nM in data set [1]; 110 nM against Activated CDC42 kinase 1; 26 nM in data set [2]; 5200 nM in the data set with T-cell [3]; 4000 nM with T-cell [4].
Take `CC(C)N(CCOc1ccc(-c2oc3nccc(NCCN4CCNCC4)c3c2-c2ccccc2)cc1)C(C)C`: the IC50 stood at 19 nM in data set [8]; 67 nM in [1]; 180 nM on Activated CDC42 kinase 1; 44 nM in [2]; 250 nM with T-cell [3]; 18 nM in the data set with T-cell [4]. The t1/2 in the data set with Rattus norvegicus is 3.1 h.
For the compound `c1ccc(-c2c(-c3ccc(OCCN4CCCCC4)cc3)oc3nccc(NCCN4CCNCC4)c23)cc1`, the IC50 is 29 nM in data set [8]; 100 nM in data set [1]; 120 nM against Activated CDC42 kinase 1; 71 nM in data set [2]; 510 nM in the data set with T-cell [3]; 61 nM in the data set with T-cell [4]. The compound also showed a clearance in [5] of 188 mL/min/kg. In data set [6], the Vd was determined as 60 L/kg. The same compound had a half-life in data set [7] of 4.7 h.
Consider `c1ccc(-c2c(-c3ccc(OCCN4CCCCC4)cc3)oc3nccc(NCCc4cccnc4)c23)cc1`, for which the half-inhibitory concentration (IC50) is 370 nM in data set [1], 20 nM at Activated CDC42 kinase 1 and 37 nM in [2].
`c1ccc(-c2c(-c3ccc(OCCN4CCCC4)cc3)oc3nccc(NCCN4CCNCC4)c23)cc1`: the IC50 in data set [1] stood at 210 nM; on Activated CDC42 kinase 1, 170 nM; in [2] it was 110 nM; in the data set on T-cell [3], 650 nM; with T-cell [4], 170 nM.
As for `c1ccc(-c2c(-c3ccc(OCCN4CCCCC4)cc3)oc3nccc(NCCc4ccncc4)c23)cc1`, the half-maximal inhibitory concentration (IC50) in data set [8] turned out to be 1600 nM; in data set [1] it was 4700 nM; at Activated CDC42 kinase 1, 180 nM; in data set [2] it was 80 nM.

The IC50 is the point on the concentration scale where inhibition reaches its midpoint. Lower therefore signals greater potency. The term clearance denotes a measure of how efficiently the substance is removed, as volume per time. A low value points to a low capacity for elimination. By half-life is commonly meant how long it takes for the measured level to halve. A high value points to slow decline.
